Publication PMC3753066 (Nature methods, 2013)
Values after ≈ are worked out from the molar mass of the structure shown. Starred links: 1 amine or outer side, 2 acyl side, 3 side chain; linkers in the order of their positions; H or OH if unused. Non-standard residues stand in square brackets, D forms with d. Residues, ends and D or L forms follow the SMILES beside them. X1 = CCCCCCCC[C@@H](C(=O)[*:2])N(C)[*:1]; Gly(octyl) = CCCCCCCC[C@H](N)C(=O)O; NMeL = CN[C@@H](CC(C)C)C(=O)O

What was measured:
[1] = Water solubility of the peptides; format: physicochemical
MsbA = MsbA (Escherichia coli, UniProt P60752); test: MsbA ATPase activity and stability in BPs or detergent; format: biochemical, E. coli; details: for ATPase activity of MsbA solubilized in the reagent: measured in triplicate at 37 °C, 20 mM Tris pH 7.5, 20 mM NaCl, 0.2–0.5 mg/mL
MsbA, sequence (P60752 whole entry): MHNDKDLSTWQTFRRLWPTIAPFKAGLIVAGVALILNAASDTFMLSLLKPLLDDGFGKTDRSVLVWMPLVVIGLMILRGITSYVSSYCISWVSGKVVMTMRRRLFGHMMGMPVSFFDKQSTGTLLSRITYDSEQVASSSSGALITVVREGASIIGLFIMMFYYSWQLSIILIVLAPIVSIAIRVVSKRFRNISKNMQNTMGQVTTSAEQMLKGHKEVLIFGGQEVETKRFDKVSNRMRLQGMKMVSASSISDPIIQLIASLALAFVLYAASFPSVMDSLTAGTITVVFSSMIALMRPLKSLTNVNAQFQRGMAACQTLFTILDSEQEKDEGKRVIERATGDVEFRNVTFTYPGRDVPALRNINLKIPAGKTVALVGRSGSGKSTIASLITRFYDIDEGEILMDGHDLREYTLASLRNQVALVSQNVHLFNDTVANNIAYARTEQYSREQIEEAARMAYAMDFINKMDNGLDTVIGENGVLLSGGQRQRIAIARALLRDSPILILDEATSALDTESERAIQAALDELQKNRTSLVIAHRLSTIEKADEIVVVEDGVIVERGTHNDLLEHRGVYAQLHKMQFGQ
Method in brief: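 E. coli MsbA purified in UDM, then mixed with peptide at 50:1–100:1 molar ratio (peptide:protein). Detergent was removed by dialysis (6 kDa cutoff, 4 °C, 1–2 days, TLC-monitored) and the supernatant kept after 300,000 × g, 2 h, 4 °C. Comparison preparations were in UDM, LMNG, Amphipol A8-35 (5:1 w/w) or MSP1D1/DMPC nanodiscs. Samples (0.2–0.5 mg/mL) were held at RT up to 40 days, with linked-enzyme ATPase read-out, means ± standard error.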

| SMILES | solubility [1] | change of MsbA ATPase activity on incubation (MsbA; 40 days of incubation at RT) | ATPase activity of MsbA solubilized in the reagent (MsbA) | loss of MsbA ATPase activity (MsbA; within the first day of incubation at RT, accompanied by protein precipitation) |
| --- | --- | --- | --- | --- |
| CCCCCCCC[C@H](NC(C)=O)C(=O)N[C@@H](CO)C(=O)N[C@@H](CC(C)C)C(=O)N[C@@H](CO)C(=O)N(C)[C@@H](CC(C)C)C(=O)N[C@@H](CC(=O)O)C(=O)N[C@@H](CCCCCCCC)C(=O)N[C@@H](CC(=O)O)C(N)=O [BP-1] (Ac-[Gly(octyl)]SLS[NMeL]D[Gly(octyl)]D-NH2) | ~3000 µM (≈ 3130 µg/mL) | little change | ~ 4 μmol/min/mg |  |
| CCCCCCCC[C@H](NC(C)=O)C(=O)N[C@@H](CO)C(=O)N(C)[C@@H](CC(C)C)C(=O)N[C@@H](CO)C(=O)N(C)[C@@H](CC(C)C)C(=O)N[C@@H](CC(=O)O)C(=O)N[C@@H](CCCCCCCC)C(=O)N[C@@H](CC(=O)O)C(N)=O [BP-2] (Ac-[Gly(octyl)]S[NMeL]S[NMeL]D[Gly(octyl)]D-NH2) | ~3000 µM (≈ 3170 µg/mL) |  |  |  |
| CCCCCCCC[C@H](NC(C)=O)C(=O)N[C@@H](CO)C(=O)N(C)[C@@H](CC(C)C)C(=O)N[C@@H](CO)C(=O)N(C)[C@@H](CC(C)C)C(=O)N[C@@H](CC(=O)O)C(=O)N(C)[C@@H](CCCCCCCC)C(=O)N[C@@H](CC(=O)O)C(N)=O [BP-3] (Ac-[Gly(octyl)]S[NMeL]S[NMeL]D[X1]D-NH2) | ~1000 µM (≈ 1070 µg/mL) |  |  |  |
| CCCCCCCCCCCO[C@@H]1O[C@H](CO)[C@@H](O[C@H]2O[C@H](CO)[C@@H](O)[C@H](O)[C@H]2O)[C@H](O)[C@H]1O [UDM, β-D-undecylmaltoside, reference compound] |  |  | 2.2 µmol/min/mg | ~ 80% |
